# Results reported in the M2OR odorant receptor database.
# Legend:
# Settings in all cases: stereoisomer not certain
# OR52D1 (Homo sapiens) = target: T1, OR52D1 (Homo sapiens) (UniProt Q9H346)
# T1 sequence (whole entry): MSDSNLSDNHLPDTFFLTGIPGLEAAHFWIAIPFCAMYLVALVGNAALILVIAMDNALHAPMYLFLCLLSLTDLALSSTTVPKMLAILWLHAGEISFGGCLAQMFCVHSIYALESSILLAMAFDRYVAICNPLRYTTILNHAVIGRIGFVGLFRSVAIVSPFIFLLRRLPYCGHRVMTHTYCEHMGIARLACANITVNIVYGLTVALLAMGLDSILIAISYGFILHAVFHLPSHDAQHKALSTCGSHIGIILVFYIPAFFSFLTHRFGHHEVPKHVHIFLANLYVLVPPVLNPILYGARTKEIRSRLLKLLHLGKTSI
# Summary of the method: (§1)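 Whether a receptor–molecule pair is responsive (active) rests on the original authors' judgment that its measured signal was statistically different from baseline. Pairs without that judgment are non-responsive (inactive). Sources used varied assay methods, commonly transient luciferase assays in mammalian cell lines.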
# OR52E1 (Homo sapiens) = OR52E1 (Homo sapiens) (UniProt Q8NGJ3)
# Summary of the method: as §1
# OR52E2 (Homo sapiens) = OR52E2 (Homo sapiens) (UniProt Q8NGJ4)
# Summary of the method: as §1
# OR52E4 (Homo sapiens) = OR52E4 (Homo sapiens) (UniProt Q8NGH9)
# Summary of the method: as §1
# OR52E6 (Homo sapiens) = OR52E6 (Homo sapiens) (UniProt Q96RD3)
# Summary of the method: as §1
# OR52I1 (Homo sapiens) = OR52I1 (Homo sapiens) (UniProt Q8NGK6)
# Summary of the method: as §1
# OR52I2 (Homo sapiens) = OR52I2 (Homo sapiens) (UniProt Q8NH67)
# Summary of the method: as §1
# OR52J3 (Homo sapiens) = OR52J3 (Homo sapiens) (UniProt Q8NH60)
# Summary of the method: as §1
# OR52K1 (Homo sapiens) = OR52K1 (Homo sapiens) (UniProt Q8NGK4)
# Summary of the method: as §1
# OR52K2 (Homo sapiens) = OR52K2 (Homo sapiens) (UniProt Q8NGK3)
# Summary of the method: as §1
# OR52L1 (Homo sapiens) [1] = target: OR52L1 (Homo sapiens) (UniProt Q8NGH7)
# Summary of the method: as §1
# OR52M1 (Homo sapiens) = OR52M1 (Homo sapiens) (UniProt Q8NGK5)
# Summary of the method: as §1
# OR52N1 (Homo sapiens) = OR52N1 (Homo sapiens) (UniProt Q8NH53)
# Summary of the method: as §1
# OR52N2 (Homo sapiens) = OR52N2 (Homo sapiens) (UniProt Q8NGI0)
# Summary of the method: as §1
# OR52N4 (Homo sapiens) = OR52N4 (Homo sapiens) (UniProt Q8NGI2)
# Summary of the method: as §1
# OR52N5 (Homo sapiens) = OR52N5 (Homo sapiens) (UniProt Q8NH56)
# Summary of the method: as §1
# OR52R1 (Homo sapiens) = OR52R1 (Homo sapiens) (UniProt Q8NGF1)
# Summary of the method: as §1
# OR52W1 (Homo sapiens) = OR52W1 (Homo sapiens) (UniProt Q6IF63)
# Summary of the method: as §1
# OR52E5 (Homo sapiens) = OR52E5 (Homo sapiens) (UniProt Q8NH55)
# Summary of the method: as §1
# OR52L1 (Homo sapiens) [2] = target: OR52L1 (Homo sapiens) (UniProt Q8NGH7); remark: listed apart in the source
# Summary of the method: as §1
# Sequence of OR52E1 (Homo sapiens) (Q8NGJ3 whole entry): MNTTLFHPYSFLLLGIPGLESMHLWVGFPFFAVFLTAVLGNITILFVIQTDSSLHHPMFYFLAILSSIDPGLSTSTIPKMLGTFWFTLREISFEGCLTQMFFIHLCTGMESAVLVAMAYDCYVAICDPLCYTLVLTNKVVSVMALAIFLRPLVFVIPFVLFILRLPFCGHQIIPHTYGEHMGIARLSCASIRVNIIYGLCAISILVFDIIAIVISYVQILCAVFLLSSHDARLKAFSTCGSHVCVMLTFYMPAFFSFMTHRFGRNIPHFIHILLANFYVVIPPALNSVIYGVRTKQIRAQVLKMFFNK
# Sequence of OR52E4 (Homo sapiens) (Q8NGH9 whole entry): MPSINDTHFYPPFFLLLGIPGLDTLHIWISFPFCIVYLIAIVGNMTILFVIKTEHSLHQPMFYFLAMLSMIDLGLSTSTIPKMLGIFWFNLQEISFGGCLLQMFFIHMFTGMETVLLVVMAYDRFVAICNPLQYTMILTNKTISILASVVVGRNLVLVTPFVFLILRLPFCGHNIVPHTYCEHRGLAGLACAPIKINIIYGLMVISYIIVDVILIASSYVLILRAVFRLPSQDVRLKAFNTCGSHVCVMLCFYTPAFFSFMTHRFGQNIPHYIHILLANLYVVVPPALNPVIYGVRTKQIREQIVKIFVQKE
# Sequence of OR52K2 (Homo sapiens) (Q8NGK3 whole entry): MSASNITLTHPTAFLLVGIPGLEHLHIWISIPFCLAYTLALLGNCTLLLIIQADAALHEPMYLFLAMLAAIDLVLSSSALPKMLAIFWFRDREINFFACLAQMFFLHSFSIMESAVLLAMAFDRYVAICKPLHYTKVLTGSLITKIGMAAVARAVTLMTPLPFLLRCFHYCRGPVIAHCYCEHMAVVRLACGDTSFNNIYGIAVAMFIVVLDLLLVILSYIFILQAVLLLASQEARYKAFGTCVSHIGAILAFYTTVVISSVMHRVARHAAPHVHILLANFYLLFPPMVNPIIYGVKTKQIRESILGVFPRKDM
# Sequence of OR52J3 (Homo sapiens) (Q8NH60 whole entry): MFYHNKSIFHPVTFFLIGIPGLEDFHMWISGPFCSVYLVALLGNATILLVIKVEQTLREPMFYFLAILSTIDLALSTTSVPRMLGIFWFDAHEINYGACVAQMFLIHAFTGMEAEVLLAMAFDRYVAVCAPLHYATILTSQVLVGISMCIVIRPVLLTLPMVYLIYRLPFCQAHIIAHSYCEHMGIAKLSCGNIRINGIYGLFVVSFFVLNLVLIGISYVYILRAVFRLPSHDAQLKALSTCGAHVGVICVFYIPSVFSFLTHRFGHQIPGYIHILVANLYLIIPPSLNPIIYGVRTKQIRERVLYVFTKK
# Sequence of OR52W1 (Homo sapiens) (Q6IF63 whole entry): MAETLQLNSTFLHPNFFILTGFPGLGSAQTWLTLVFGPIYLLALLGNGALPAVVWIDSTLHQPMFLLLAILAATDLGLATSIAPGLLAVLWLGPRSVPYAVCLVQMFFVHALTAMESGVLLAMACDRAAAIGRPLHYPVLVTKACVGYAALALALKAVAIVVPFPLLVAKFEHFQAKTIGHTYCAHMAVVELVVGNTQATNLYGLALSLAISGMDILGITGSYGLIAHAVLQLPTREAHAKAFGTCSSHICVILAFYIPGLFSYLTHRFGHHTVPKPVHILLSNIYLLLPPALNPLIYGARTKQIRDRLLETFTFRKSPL
# Sequence of OR52M1 (Homo sapiens) (Q8NGK5 whole entry): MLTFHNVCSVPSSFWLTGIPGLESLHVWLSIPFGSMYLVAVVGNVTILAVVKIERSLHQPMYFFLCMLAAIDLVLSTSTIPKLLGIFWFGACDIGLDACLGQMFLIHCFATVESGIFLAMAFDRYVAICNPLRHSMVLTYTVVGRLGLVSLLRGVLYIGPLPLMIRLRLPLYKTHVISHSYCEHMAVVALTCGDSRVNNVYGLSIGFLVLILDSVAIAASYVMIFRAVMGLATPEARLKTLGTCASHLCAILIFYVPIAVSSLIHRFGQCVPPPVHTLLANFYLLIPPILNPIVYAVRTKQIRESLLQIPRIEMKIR
# Sequence of OR52R1 (Homo sapiens) (Q8NGF1 whole entry): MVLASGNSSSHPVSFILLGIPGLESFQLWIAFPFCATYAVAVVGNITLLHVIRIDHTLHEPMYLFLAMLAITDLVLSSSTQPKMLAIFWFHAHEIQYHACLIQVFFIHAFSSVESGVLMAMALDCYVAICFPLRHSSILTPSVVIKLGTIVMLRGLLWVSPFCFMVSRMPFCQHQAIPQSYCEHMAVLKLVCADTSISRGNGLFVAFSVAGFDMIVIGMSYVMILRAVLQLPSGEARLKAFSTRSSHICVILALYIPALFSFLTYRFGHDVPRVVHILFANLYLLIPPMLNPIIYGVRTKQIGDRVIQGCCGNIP
# Sequence of OR52E2 (Homo sapiens) (Q8NGJ4 whole entry): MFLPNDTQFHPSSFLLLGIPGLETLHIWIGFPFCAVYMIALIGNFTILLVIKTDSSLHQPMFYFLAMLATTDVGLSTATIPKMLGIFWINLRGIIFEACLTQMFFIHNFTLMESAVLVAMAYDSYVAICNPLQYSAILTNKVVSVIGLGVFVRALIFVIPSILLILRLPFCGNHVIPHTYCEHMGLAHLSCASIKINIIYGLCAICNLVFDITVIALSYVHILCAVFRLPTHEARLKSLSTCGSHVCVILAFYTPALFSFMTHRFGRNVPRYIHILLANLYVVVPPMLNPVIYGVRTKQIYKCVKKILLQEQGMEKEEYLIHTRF
# Sequence of OR52I1 (Homo sapiens) (Q8NGK6 whole entry): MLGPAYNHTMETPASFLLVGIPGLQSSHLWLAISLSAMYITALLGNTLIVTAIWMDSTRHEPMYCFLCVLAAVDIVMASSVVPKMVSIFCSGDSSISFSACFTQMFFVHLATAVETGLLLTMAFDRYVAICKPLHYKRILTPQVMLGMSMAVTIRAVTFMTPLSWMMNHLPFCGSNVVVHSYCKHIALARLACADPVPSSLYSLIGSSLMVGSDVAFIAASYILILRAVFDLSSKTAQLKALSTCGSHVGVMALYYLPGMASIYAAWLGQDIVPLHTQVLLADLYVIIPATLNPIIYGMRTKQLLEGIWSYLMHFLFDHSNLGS
# Sequence of OR52E6 (Homo sapiens) (Q96RD3 whole entry): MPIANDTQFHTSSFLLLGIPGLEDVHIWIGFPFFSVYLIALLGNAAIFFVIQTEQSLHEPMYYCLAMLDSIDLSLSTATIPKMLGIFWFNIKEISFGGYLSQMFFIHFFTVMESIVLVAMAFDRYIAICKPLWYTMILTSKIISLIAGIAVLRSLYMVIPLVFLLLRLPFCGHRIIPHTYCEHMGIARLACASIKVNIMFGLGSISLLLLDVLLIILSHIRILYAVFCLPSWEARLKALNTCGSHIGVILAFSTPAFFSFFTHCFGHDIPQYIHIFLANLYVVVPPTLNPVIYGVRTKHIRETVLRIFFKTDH
# Sequence of OR52N2 (Homo sapiens) (Q8NGI0 whole entry): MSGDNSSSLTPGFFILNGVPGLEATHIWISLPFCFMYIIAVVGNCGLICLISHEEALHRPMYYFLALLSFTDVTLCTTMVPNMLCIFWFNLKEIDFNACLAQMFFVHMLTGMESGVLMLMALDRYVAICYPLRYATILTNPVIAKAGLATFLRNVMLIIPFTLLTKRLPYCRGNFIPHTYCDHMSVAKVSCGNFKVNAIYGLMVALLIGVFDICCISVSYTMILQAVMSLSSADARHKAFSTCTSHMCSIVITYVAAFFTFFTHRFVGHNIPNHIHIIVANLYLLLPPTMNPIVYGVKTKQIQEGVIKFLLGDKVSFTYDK
# Sequence of OR52K1 (Homo sapiens) (Q8NGK4 whole entry): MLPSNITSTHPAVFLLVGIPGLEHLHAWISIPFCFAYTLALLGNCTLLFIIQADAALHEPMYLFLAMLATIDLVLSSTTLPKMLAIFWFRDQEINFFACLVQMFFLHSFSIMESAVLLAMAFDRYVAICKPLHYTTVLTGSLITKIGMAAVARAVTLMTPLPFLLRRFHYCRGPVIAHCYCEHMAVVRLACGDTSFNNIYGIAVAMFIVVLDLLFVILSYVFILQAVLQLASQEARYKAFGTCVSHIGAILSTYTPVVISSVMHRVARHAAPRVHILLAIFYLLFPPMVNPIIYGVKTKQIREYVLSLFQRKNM
# Sequence of OR52N1 (Homo sapiens) (Q8NH53 whole entry): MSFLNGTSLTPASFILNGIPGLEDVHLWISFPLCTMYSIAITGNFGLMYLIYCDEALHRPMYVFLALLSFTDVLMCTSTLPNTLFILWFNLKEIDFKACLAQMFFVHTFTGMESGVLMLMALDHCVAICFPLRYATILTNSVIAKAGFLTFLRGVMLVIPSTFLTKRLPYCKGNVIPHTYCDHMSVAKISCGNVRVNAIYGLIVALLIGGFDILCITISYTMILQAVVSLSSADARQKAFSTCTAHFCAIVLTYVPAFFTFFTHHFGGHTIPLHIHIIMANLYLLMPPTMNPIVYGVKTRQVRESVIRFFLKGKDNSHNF
# Sequence of OR52N5 (Homo sapiens) (Q8NH56 whole entry): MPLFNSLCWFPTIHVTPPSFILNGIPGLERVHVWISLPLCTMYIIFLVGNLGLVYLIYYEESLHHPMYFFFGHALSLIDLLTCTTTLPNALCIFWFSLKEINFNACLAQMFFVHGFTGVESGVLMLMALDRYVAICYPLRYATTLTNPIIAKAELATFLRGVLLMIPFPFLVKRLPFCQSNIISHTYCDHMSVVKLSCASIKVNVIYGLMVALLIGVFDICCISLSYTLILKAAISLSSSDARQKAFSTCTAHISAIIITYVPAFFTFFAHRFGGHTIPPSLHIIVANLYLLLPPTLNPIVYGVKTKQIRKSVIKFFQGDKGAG
# Sequence of OR52I2 (Homo sapiens) (Q8NH67 whole entry): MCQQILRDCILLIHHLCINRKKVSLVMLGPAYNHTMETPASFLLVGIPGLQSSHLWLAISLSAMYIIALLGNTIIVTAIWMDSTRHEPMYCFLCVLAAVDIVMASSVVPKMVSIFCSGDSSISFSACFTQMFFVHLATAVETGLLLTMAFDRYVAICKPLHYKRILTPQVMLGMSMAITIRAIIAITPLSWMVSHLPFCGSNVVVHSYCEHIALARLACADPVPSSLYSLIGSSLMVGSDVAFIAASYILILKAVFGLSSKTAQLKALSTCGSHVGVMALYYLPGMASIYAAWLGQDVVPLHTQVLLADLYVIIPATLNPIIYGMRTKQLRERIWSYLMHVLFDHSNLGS
smiles,measurement,setting,value
CC(=O)CCc1ccc2c(c1)OCO2,odorant receptor agonist call,OR52D1 (Homo sapiens),inactive
c1ccncc1,odorant receptor agonist call,OR52D1 (Homo sapiens),inactive
C=CCOC(=O)Cc1ccccc1,odorant receptor agonist call,OR52D1 (Homo sapiens),inactive
same,odorant receptor agonist call,OR52E1 (Homo sapiens),inactive
same,odorant receptor agonist call,OR52E2 (Homo sapiens),inactive
same,odorant receptor agonist call,OR52E4 (Homo sapiens),inactive
same,odorant receptor agonist call,OR52E6 (Homo sapiens),inactive
same,odorant receptor agonist call,OR52I1 (Homo sapiens),inactive
same,odorant receptor agonist call,OR52I2 (Homo sapiens),inactive
same,odorant receptor agonist call,OR52J3 (Homo sapiens),inactive
same,odorant receptor agonist call,OR52K1 (Homo sapiens),inactive
same,odorant receptor agonist call,OR52K2 (Homo sapiens),inactive
same,odorant receptor agonist call,OR52L1 (Homo sapiens) [1],inactive
same,odorant receptor agonist call,OR52M1 (Homo sapiens),inactive
same,odorant receptor agonist call,OR52N1 (Homo sapiens),inactive
same,odorant receptor agonist call,OR52N2 (Homo sapiens),inactive
same,odorant receptor agonist call,OR52N4 (Homo sapiens),inactive
same,odorant receptor agonist call,OR52N5 (Homo sapiens),inactive
same,odorant receptor agonist call,OR52R1 (Homo sapiens),inactive
same,odorant receptor agonist call,OR52W1 (Homo sapiens),inactive
C=CCc1ccc(OC)cc1,odorant receptor agonist call,OR52D1 (Homo sapiens),active
Cc1c([N+](=O)[O-])c(C)c([N+](=O)[O-])c(C(C)(C)C)c1[N+](=O)[O-],odorant receptor agonist call,OR52D1 (Homo sapiens),inactive
same,odorant receptor agonist call,OR52E1 (Homo sapiens),inactive
same,odorant receptor agonist call,OR52E2 (Homo sapiens),inactive
same,odorant receptor agonist call,OR52E4 (Homo sapiens),inactive
same,odorant receptor agonist call,OR52E5 (Homo sapiens),inactive
same,odorant receptor agonist call,OR52E6 (Homo sapiens),inactive
same,odorant receptor agonist call,OR52I1 (Homo sapiens),inactive
same,odorant receptor agonist call,OR52I2 (Homo sapiens),inactive
same,odorant receptor agonist call,OR52J3 (Homo sapiens),inactive
same,odorant receptor agonist call,OR52K1 (Homo sapiens),inactive
same,odorant receptor agonist call,OR52K2 (Homo sapiens),inactive
same,odorant receptor agonist call,OR52L1 (Homo sapiens) [2],inactive
same,odorant receptor agonist call,OR52M1 (Homo sapiens),inactive
same,odorant receptor agonist call,OR52N1 (Homo sapiens),inactive
same,odorant receptor agonist call,OR52N2 (Homo sapiens),inactive
same,odorant receptor agonist call,OR52N4 (Homo sapiens),inactive
same,odorant receptor agonist call,OR52N5 (Homo sapiens),inactive
same,odorant receptor agonist call,OR52R1 (Homo sapiens),inactive
same,odorant receptor agonist call,OR52W1 (Homo sapiens),inactive
COc1ccc(C=O)cc1,odorant receptor agonist call,OR52D1 (Homo sapiens),active
CC(C=O)Cc1ccc2c(c1)OCO2 (stereo not given),odorant receptor agonist call,OR52D1 (Homo sapiens),active
C=CCc1ccc2c(c1)OCO2,odorant receptor agonist call,OR52D1 (Homo sapiens),inactive
O=CC=Cc1ccccc1,odorant receptor agonist call,OR52D1 (Homo sapiens),active
O=Cc1ccccc1,odorant receptor agonist call,OR52D1 (Homo sapiens),active
